High-throughput results as filed in PubChem.
In the library only some 1.2% were active in any assay of this set; here they are far more common.
Diaphorase inh – counter-screen for diaphorase-based assays: diaphorase inhibitors and chemical oxidizers; diaphorase resazurin-to-resorufin fluorescence, NADH, 16 min; bacterial (C. kluyveri) enzyme, not human; inhibition, % at 20 µM; 190,000 compounds, 0.69% hits; AID 1217;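 active means primary screen inhibition at 20 µM above a set limit, cut at about 50% in these data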
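Test system: diaphorase enzyme from Clostridium kluyveri; amount: diaphorase at 0.14 U/mL in enzyme working solution; detection: fluorescence of resorufin formed from resazurin, Ex 544/Em 590 nm; times: reaction incubation of 16 min at room temperature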
PfGluPho inh – PfG6PD (Plasmodium falciparum) enzyme inhibition. PfGluPho enzyme, NADPH resazurin-diaphorase fluorescence. inhibition, % at 20 µM. 350,000 compounds, 0.78% hits. AID 504690;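 active means inhibition reaching at least a set limit at 20 µM in the primary screen, cut at about 59% in these data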
HKDC1 inhibitor – HKDC1 (human) hexokinase inhibition | Q2TB90 | recombinant HKDC1, G6PDH/diaphorase resazurin coupled fluorescence | inhibition, % at 20 µM | 340,000 compounds, 0.16% hits | AID 493160;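 active means inhibition above about 35% when tested at 20 µM, limit read from the data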
Target sequence (Q2TB90 whole entry, looked up): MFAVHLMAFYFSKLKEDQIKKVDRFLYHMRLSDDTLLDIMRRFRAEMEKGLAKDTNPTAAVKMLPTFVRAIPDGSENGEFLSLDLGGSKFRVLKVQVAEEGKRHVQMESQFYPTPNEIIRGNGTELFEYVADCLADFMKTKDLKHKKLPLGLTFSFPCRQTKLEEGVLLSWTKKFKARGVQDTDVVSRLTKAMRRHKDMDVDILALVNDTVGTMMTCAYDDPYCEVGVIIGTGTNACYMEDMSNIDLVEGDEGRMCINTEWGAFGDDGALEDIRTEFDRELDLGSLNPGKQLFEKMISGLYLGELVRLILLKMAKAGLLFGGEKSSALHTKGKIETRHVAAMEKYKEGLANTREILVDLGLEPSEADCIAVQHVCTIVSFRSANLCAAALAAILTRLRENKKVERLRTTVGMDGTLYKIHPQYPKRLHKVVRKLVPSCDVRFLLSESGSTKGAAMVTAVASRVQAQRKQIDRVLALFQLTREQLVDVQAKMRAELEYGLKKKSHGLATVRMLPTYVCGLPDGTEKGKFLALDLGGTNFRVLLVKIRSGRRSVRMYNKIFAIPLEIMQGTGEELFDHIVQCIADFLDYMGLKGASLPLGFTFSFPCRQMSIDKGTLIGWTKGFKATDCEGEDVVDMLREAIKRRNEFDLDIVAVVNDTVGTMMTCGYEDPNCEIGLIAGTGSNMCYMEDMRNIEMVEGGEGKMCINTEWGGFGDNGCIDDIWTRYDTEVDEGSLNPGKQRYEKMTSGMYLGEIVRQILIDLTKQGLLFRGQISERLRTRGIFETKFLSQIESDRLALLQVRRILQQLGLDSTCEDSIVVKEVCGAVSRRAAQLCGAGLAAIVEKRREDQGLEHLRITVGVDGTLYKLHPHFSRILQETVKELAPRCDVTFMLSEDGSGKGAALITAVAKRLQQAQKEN
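Test system: recombinant HKDC1 (HK5) hexokinase enzyme, produced in-house / Doses: 20 µM test compound, 1% DMSO / Timing: 90 min, room temperature / Detection: G6PDH/diaphorase-coupled fluorescence, 1 mM NADP, 100 µM resazurin, 525/613 nm / Control set: DMSO wells with and without enzyme mix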
G6PDH counter – L. mesenteroides G6PDH inhibition counter-screen | Purified L. mesenteroides G6PDH, diaphorase/resazurin coupled fluorescence, 45 min | inhibition, % at 5 µM | 200,000 compounds, 0.12% hits | AID 1020; in the data active means inhibition above about 50%
Diaph act CS – activates diaphorase or chemically reduces, flagging diaphorase assay artifacts; activation factor at 20 µM; 190,000 compounds, 0.005% hits; Diaphorase/resazurin coupled assay, resorufin fluorescence, 16 min; active compounds read high; 1 = vehicle wells, 0 = NADH-free wells;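 active means diaphorase activity raised at least twofold by the compound at 20 µM; inactive means activation factor below 2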
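Material: Purified diaphorase enzyme from Clostridium kluyveri | Buffer or medium: 50 mM HEPES pH 7.4 with 4.542 mM MgCl2, 0.005% Tween 20 | Times: 16 min enzyme reaction, ambient temperature | Signal: Red resorufin fluorescence at 544/590 nm excitation/emission | Measure: Increased resorufin signal from activators or reducing compounds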
PfGluPho conf – confirmation of Plasmodium falciparum G6PD inhibitors | shares compounds with PfGluPho inh | recombinant PfGluPho, NADPH-diaphorase-resazurin fluorescence | inhibition, % at 20 µM | 2,400 compounds, 34% hits | AID 504753;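 active means inhibition of at least 50% at 20 µM in any single replicate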
Diaph ctr 10uM – inhibits diaphorase or oxidizes, flagging false PfG6PD hits; inhibition, % at 20 µM; 820 compounds, 39% hits; shares compounds with PfGluPho inh; diaphorase-coupled resazurin reduction, fluorescence, NADPH 10 uM;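 active means average inhibition reaching 50% or more with the compound at 20 µM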;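 further: resorufin red fluorescence formed as diaphorase reduces resazurin using NADPH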
Diaph ctr 30uM – counter-screen for P. falciparum G6PD inhibitors: diaphorase inhibitors, oxidizers; inhibition, % at 20 µM; shares compounds with PfGluPho inh; Diaphorase/resazurin coupled assay, resorufin fluorescence, 30 uM NADPH; 820 compounds, 29% hits;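 active means inhibition averaging 50% or more, tested at 20 µM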
Each line names hits and unclear results; the compound was inactive in the other large screens (follow-up assays come after a bar, where shown).

Cc1cc(OCCn2nc(C(=O)O)c3ccccc3c2=O)ccc1C(C)C	PfGluPho inh 79.5 (no result: Diaphorase inh, G6PDH counter, Diaph act CS) | PfGluPho conf inactive
Cc1cc(NS(=O)(=O)c2ccc(NC(=O)COc3ccccc3C(C)(C)C)cc2)no1	none (no result: Diaphorase inh, G6PDH counter, Diaph act CS)
COc1cc(O)c(/C=N/NC(=O)c2ccncc2)c(OC)c1[N+](=O)[O-]	none
C=CCn1cc(CN2CCC(C(=O)Nc3cccc(-c4cccc(Cl)c4)c3)CC2)c(C)n1	none (no result: Diaphorase inh, G6PDH counter, Diaph act CS)
O=C(N/N=C/c1ccc(N2CCOCC2)o1)c1cccc([N+](=O)[O-])c1	Diaphorase inh 76, PfGluPho inh 70 | PfGluPho conf inactive
COc1cccc(F)c1C(=O)NC(=O)Nc1ccc2nc(C)oc2c1	none (no result: Diaphorase inh, G6PDH counter, Diaph act CS)
O=C(CSc1nnc(NC2CCCCC2)s1)Nc1ccc2c(c1)C(=O)c1ccccc1C2=O	none
S=C(Nc1ccc(Cl)cc1)Nc1cccc2cnccc12	Diaphorase inh 51, PfGluPho inh 75 | PfGluPho conf inactive
COc1ccc(NC(C)C(=O)N/N=C/c2cc(Br)ccc2OC)cc1 (stereo unspecified)	PfGluPho inh 86 | PfGluPho conf 62 | Diaph ctr 10uM inactive | Diaph ctr 30uM inactive
O=C(Nc1sc2c(c1C(=O)O)CCC2)c1cccc(Cl)c1	PfGluPho inh 62 (no result: Diaphorase inh, G6PDH counter, Diaph act CS) | PfGluPho conf inactive
Cc1ccc(Nc2nnc(SCC(=O)c3c(N)n(C4CC4)c(=O)[nH]c3=O)s2)cc1C	PfGluPho inh 64 (no result: Diaphorase inh, G6PDH counter, Diaph act CS) | PfGluPho conf inactive
COc1cc(/C=N/O)cc(Br)c1OCc1ccc(Cl)cc1	PfGluPho inh 80.7 | PfGluPho conf inactive
Cc1cc(=O)[nH]c(-n2ncc(C#N)c2N)n1	none
O=C(CN1C(=O)C2C3C=CC(C4CC34)C2C1=O)Oc1ccccc1 (stereo unspecified)	none
Nc1nonc1-n1nnc(C(=O)N/N=C/c2ccc(OCc3ccccc3F)cc2)c1CNc1ccccc1	none (no result: Diaphorase inh, G6PDH counter, Diaph act CS)
O=C(Nc1ccc(C(O)(C(F)(F)F)C(F)(F)F)cc1)c1ccc(Cl)c([N+](=O)[O-])c1	PfGluPho inh 63 | PfGluPho conf inactive
Cc1ccc(NS(=O)(=O)c2ccccc2)c(NS(=O)(=O)c2ccccc2)c1	none (no result: Diaphorase inh, G6PDH counter, Diaph act CS)
O=C(Nc1ccccc1)c1cc2ccccc2s1	PfGluPho inh 71 (no result: Diaphorase inh, G6PDH counter, Diaph act CS) | PfGluPho conf inactive
CCCCOc1cccc(/C=C(\C#N)C(=O)NC2CC2)c1	none (no result: Diaphorase inh, G6PDH counter, Diaph act CS)
COc1ccc(NC(=O)CSCC(=O)Oc2c(OC)cccc2OC)cc1	none (no result: Diaphorase inh, G6PDH counter, Diaph act CS)
COc1ccc(-n2c(C)cc(/C=N/Nc3nnc(C)n3N)c2C)cc1	PfGluPho inh 66 | PfGluPho conf inactive
COC(=O)c1ccc(NC(=O)Nc2ccc([N+](=O)[O-])cc2)cc1	none (no result: Diaphorase inh, G6PDH counter, Diaph act CS)
CC1CCCC(NC(=O)Cn2c(Cl)nc3c2c(=O)n(C)c(=O)n3C)C1C (stereo unspecified)	none (no result: Diaphorase inh, G6PDH counter, Diaph act CS)
N#Cc1cc([N+](=O)[O-])ccc1Oc1cccc(/C=N/NC(=O)c2cccc(Cl)c2)c1	PfGluPho inh 118.7 | PfGluPho conf 62.3 | Diaph ctr 10uM 60.0 | Diaph ctr 30uM 58.5
CCOC(=O)C1CCCN(C(=O)Cn2sc3nc(C)cc(C)c3c2=O)C1 (stereo unspecified)	PfGluPho inh 68 | PfGluPho conf 52 | Diaph ctr 10uM inactive | Diaph ctr 30uM inactive
Cc1ccc(S(=O)(=O)Nc2ccccc2N2CCCCC2)cc1	PfGluPho inh 95 (no result: Diaphorase inh, G6PDH counter, Diaph act CS) | PfGluPho conf inactive
COc1ccc(/C=N/NC(=O)c2nn(-c3ccc(C)c(C)c3)c(=O)c3ccccc23)cc1	none
Cn1cnc([N+](=O)[O-])c1Sc1ncnc2nc[nH]c12	none (no result: Diaphorase inh, G6PDH counter, Diaph act CS)
O=C(N/N=C/c1ccncc1)C1CC1(c1ccccc1)c1ccccc1 (stereo unspecified)	none (no result: Diaphorase inh, G6PDH counter, Diaph act CS)
Cc1ccc(Nc2cc(C)c(O)c(C)c2)cc1	PfGluPho inh 107.3 (no result: Diaphorase inh, G6PDH counter, Diaph act CS) | PfGluPho conf 69.3 | Diaph ctr 10uM 61.7 | Diaph ctr 30uM inactive
Oc1ccc(/C=N/n2c(-c3ccco3)csc2=Nc2cccnc2)c(O)c1	none
O=C(O)c1cc(NC(=O)c2ccc(Cl)c([N+](=O)[O-])c2)cc(C(=O)O)c1	none
Cc1ccc(S(=O)(=O)N2[C@@H](c3ccc(Br)cc3)C(C(=O)O)=C[C@H]2C(C)(C)C)cc1	none (no result: Diaphorase inh, G6PDH counter, Diaph act CS)
